Data on 6 compounds can be found in ChEMBL document CHEMBL1151332, “A new prenylated flavonol from the roots of Sophora flavescens” (J Nat Prod, 1998).

In brackets after ≈: the same amount, converted by molar mass. Activity calls are given as the source filed them. The calls are words filed in the database; no cut-off is given here. Where only a bound is given, the exact number is not on record here.

The test system of one assay is Human alphaherpesvirus 2. As to the kind of experiment: Antiviral activity against HSV2 in african green monkey Vero cells assessed as virus-induced cytopathic effect after 3 days by MTT assay. The assay is classed as functional, organism-based. Conditions: for EC50: Human alphaherpesvirus 2, Vero, 72 h. A digest of the protocol: (§1)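 Vero cells seeded at 3 × 10³/well and grown 3-4 days to a confluent monolayer, washed, then infected with virus diluted in DME plus 2% FBS at a dose equal to 50% cell culture inhibitory dose (CCID50) for 60 min at 37 °C. Inoculum removed; medium with graded sample concentrations (below 300 µg/mL) added in duplicate; 3 days at 37 °C, 5% CO2. MTT read-out; EC50 = concentration inhibiting virus-induced CPE by 50%.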
For orientation: Cytopathic effects are the visible damage that an infection or toxin causes in cultured cells.

For another assay, the system named is Human alphaherpesvirus 1. In words: Antiviral activity against HSV1 in african green monkey Vero cells assessed as virus-induced cytopathic effect after 3 days by MTT assay. Type of assay: functional, organism-based. Conditions: Human alphaherpesvirus 1, Vero, 72 h. A digest of the protocol:
as §1

The term EC50 denotes the concentration that produces a half-maximal response. `C=C(C)[C@H](CC=C(C)C)Cc1c(O)cc(OC)c(C(=O)/C=C/c2ccc(O)cc2O)c1O` [KURAIDIN]: the result in the assay on Human alphaherpesvirus 2 was inactive. Also, the EC50 in the assay on Human alphaherpesvirus 1 is over 300 µg/mL.

As to `C=C(C)[C@H](CCC(C)(C)O)Cc1c(O)cc(OC)c2c1O[C@H](c1ccc(O)cc1O)CC2=O` [KURARINOL], the concentration for a half-maximal effect (EC50) amounted to 44 µg/mL (≈ 96.4 µM) in the assay with Human alphaherpesvirus 2 and 60 µg/mL (≈ 131 µM) in the assay with Human alphaherpesvirus 1.

As to `C=C(C)[C@H](CCC(C)(C)O)Cc1c(O)cc(OC)c2c1O[C@H](c1ccc(O)cc1O)[C@@H](O)C2=O` [KUSHENOL H], the EC50 in the assay with Human alphaherpesvirus 2 was 162 µg/mL (≈ 343 µM); in the assay with Human alphaherpesvirus 1, over 300 µg/mL.

As for `C=C(C)[C@H](CCC(C)(C)O)Cc1c(O)cc(OC)c2c1O[C@H](c1ccc(O)cc1O)[C@H](O)C2=O` [KUSHENOL K], the concentration for a half-maximal effect (EC50) in the assay on Human alphaherpesvirus 2 was 147 µg/mL (≈ 311 µM); in the assay on Human alphaherpesvirus 1, over 300 µg/mL.

Take `COc1cc(O)c(CC=C(C)C)c2oc(-c3ccc(O)cc3)c(O)c(=O)c12` [SOPHOFLAVESCENOL]: the outcome in the assay on Human alphaherpesvirus 2 was inactive. Moreover, the EC50 with Human alphaherpesvirus 1 was over 300 µg/mL.

`OC[C@H]1O[C@@H](Oc2ccc3c(c2)OC[C@H]2c4cc5c(cc4O[C@@H]32)OCO5)[C@H](O)[C@@H](O)[C@@H]1O` [TRIFOLIRHIZIN]: the outcome in the assay with Human alphaherpesvirus 2 was inactive. The concentration for a half-maximal effect (EC50) in the assay with Human alphaherpesvirus 1 is over 300 µg/mL.
